Structures are written as SMILES.

Data set [1] in a line: Partition coefficient was obtained using Taylor-Aris diffusion process. It is filed as ADME. The following applies: E. coli cells. The gist of the method:
(§1)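 Partition coefficient by Taylor-Aris diffusion in the same cells as the screen. Cells from a liquid-nitrogen ampule were put in 25 mL 1/4 Ringer's solution; 15 mL of this was diluted with a further 24 mL 1/4 Ringer's. Water bath held at 298.15 K. Carrier pumped at least 10 min or to stable baseline before first injection. Retention time and half-height peak width taken from dispersion curve. At least two replicates per solute.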

Data set [2] concerns Escherichia coli. Description: Observed diffusion coefficient in organic solvent for Escherichia coli. It is filed as ADME, organism-based. More on the design: unit not given here. In outline:
as §1

Data set [3] has as its system Escherichia coli. Description: Potency against Escherichia coli was determined microcalorimetrically at the dose of 2.619 uMol/L. It is filed as functional, organism-based.
The subject of data set [4] is Escherichia coli. Description: Normal diffusion coefficient in water for Escherichia coli. It is filed as ADME, organism-based. The arrangement: unit not given here. The gist of the method:
as §1

`COc1ccc(C(=O)NNC(=O)c2ccccc2)cc1` came in with a logP in data set [1] of -1. The molecule further came in with a Dobs in data set [2] of 8.98. In data set [3], the Log D50 amounted to 2.6. The molecule also returned a DW in data set [4] of 9.86.
As for `CCCCCc1ccc(C(=O)NNC(=O)c2ccccc2)cc1`, in data set [1], the logP is -0.652. In data set [2], this molecule returned a Dobs of 17.3. Further, in data set [3], the Log D50 worked out at 3.05. In data set [4], the DW worked out at 21.15.
`O=C(NNC(=O)c1ccccc1)c1ccccc1`: the logP in data set [1] is -1.09. The molecule also gave a Dobs in data set [2] of 9.2. The Log D50 in data set [3] was found to be 2.28. Further, the DW in data set [4] amounted to 9.94.
In data set [1], `O=C(NNC(=O)c1ccc(-c2ccccc2)cc1)c1ccccc1` displayed a logP of -0.787. The molecule further gave a Dobs in data set [2] of 14.6. This molecule also gave a Log D50 in data set [3] of 3.24. The molecule further registered a DW in data set [4] of 16.98.
In the same order, the values of `CC(C)(C)c1ccc(C(=O)NNC(=O)c2ccccc2)cc1` are -0.799, 15.1, 3.21 and 17.5.
Turning to `Cc1ccc(C(=O)NNC(=O)c2ccccc2)cc1`, the logP in data set [1] was -0.956. In data set [2], the Dobs stood at 11.02. For the same molecule, in data set [3], the Log D50 amounted to 2.54. The DW in data set [4] came to 12.24.
For the molecule `O=C(NNC(=O)c1ccc([N+](=O)[O-])cc1)c1ccccc1`, the logP in data set [1] is -1.14. In data set [2], this molecule had a Dobs of 10.15. The molecule also came in with a Log D50 in data set [3] of 2.38. The DW in data set [4] is listed as 10.879.
In turn, `O=C(NNC(=O)c1ccc(Br)cc1)c1ccccc1` gave a logP in data set [1] of -0.879. In data set [2], the Dobs was determined as 11.9. Further, the Log D50 in data set [3] amounted to 2.73. The same molecule had a DW in data set [4] of 13.47.

The values above are taken from ChEMBL document CHEMBL1133012, “QSAR based on biological microcalorimetry” (J Med Chem, 2000).
